According to ChEMBL document CHEMBL5030534, “Discovery of Novel Anti-Breast-Cancer Inhibitors by Synergistically Antagonizing Microtubule Polymerization and Aryl Hydrocarbon Receptor Expression” (J Med Chem, 2021):
Active and inactive are the calls of the source. The rule behind the calls is not given here.

Experiments:
L02 = test: Antiproliferative activity against human L-O2 cells assessed as reduction in cell viability incubated for 48 hrs by MTT assay; assay type: cell-based; settings: L02, 48 h
How it was run: (§1)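 Cells seeded at 5 × 10³ per well, incubated overnight, then exposed to a range of compound concentrations for 48 h. MTT added for 4 h, medium replaced with DMSO, absorbance read at 570 nm. MCF-7, L-O2 grown in DMEM; MCF-10A, MCF-7/ADR in RPMI 1640. Three independent runs.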

MCF-10A = test: Antiproliferative activity against human MCF-10A cells assessed as reduction in cell viability incubated for 48 hrs by MTT assay; assay type: cell-based; how it was run: as §1
[1] = Antiproliferative activity against human MCF7/ADR cells assessed as reduction in cell viability incubated for 48 hrs by MTT assay; assay type: functional, cell-based; settings: MCF7, 48 h
How it was run: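 Cells seeded at 5 × 10³ per well, incubated overnight, then exposed to a range of compound concentrations for 48 h. MTT added for 4 h, medium replaced with DMSO, absorbance read at 570 nm. Three independent runs.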

MCF7 [2] = test: Antiproliferative activity against human MCF7 cells assessed as reduction in cell viability incubated for 48 hrs by MTT assay; assay type: functional, cell-based; settings: MCF7, 48 h; how it was run: as §1
MCF7 [3] = test: Antitumor activity against human MCF7 cells xenografted in BALB/c nude mouse assessed as decrease in tumor weight at 10 mg/kg, iv administered every 2 days for 21 days and measured every 2 days; assay type: functional; set-up: scale not given: the % may be the effect or the level left; settings: time 21 day
How it was run: (§2)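 MCF-7 cells (6 × 10⁶) injected subcutaneously into right flank of BALB/c nude mice; after 7 days animals randomized, eight per group. Dosing iv every 2 days for 21 days, vehicle 10% DMSO/5% Tween 80/85% saline. Tumor size and body weight recorded every 2 days; tumors excised and weighed at sacrifice.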

Tubulin (Homo sapiens) = Tubulin (Homo sapiens) (UniProt P68371+Q9H4B7+P0DPH7+P68366+Q13509+Q71U36+P04350+Q3ZCM7+P07437+P68363+Q9BQE3+Q6PEY2+Q13885+Q9BVA1+Q9BUF5); test: Induction of microtubule depolymerization in human MCF7 cells at 10 uM measured every 5 mins for 60 mins by spectrophotometric method; assay type: cell-based
How it was run: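 Purified tubulin at 2 mg/mL in PEM buffer preincubated on ice with compound or DMSO. PEG added to a final 3 mg/mL, then polymerization followed at 37 °C by absorbance at 350 nm every 5 min for 60 min.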

MCF7 [4] = test: Antitumor activity against human MCF7 cells xenografted in BALB/c nude mouse assessed as decrease in tumor weight at 20 mg/kg, iv administered every 2 days for 21 days and measured every 2 days; assay type: functional; set-up: scale not given: the % may be the effect or the level left; settings: time 21 day; how it was run: as §2

| SMILES | IC50 (MCF7 [2]) [nM] | IC50 (L02) [nM] | IC50 (MCF-10A) [nM] | IC50 [1] [nM] | Activity (MCF7 [3]) [%] | Activity (Tubulin (Homo sapiens)) | Activity (MCF7 [4]) [%] |
| --- | --- | --- | --- | --- | --- | --- | --- |
| COc1cc(N(C)c2cc(C)nc3ccccc23)cc(OC)c1OC | > 1000 | 4120 | > 1000 | 912 | – | – | – |
| Cc1nc(N(C)c2cnc3c(ccn3C)c2)c2ccccc2n1 | 2.1 | 7.3 | 16 | 2.1 | – | – | – |
| CC(=O)O[C@H]1C(=O)[C@@]2(C)[C@H]([C@H](OC(=O)c3ccccc3)[C@]3(O)C[C@H](OC(=O)[C@H](O)[C@@H](NC(=O)c4ccccc4)c4ccccc4)C(C)=C1C3(C)C)[C@]1(OC(C)=O)CO[C@@H]1C[C@@H]2O [PACLITAXEL] | – | – | – | – | 84.2 | inactive | – |
| COc1ccc(/C=C\c2cc(OC)c(OC)c(OC)c2)cc1O [COMBRETASTATIN A4] | 4.8 | 10.3 | 99 | – | – | Active | 37.5 |
| Cc1cc(N(C)c2ccc(C(F)(F)F)cc2)c2ccccc2n1 | > 1000 | 3840 | > 1000 | 859 | – | – | – |
| Cc1cc(N(C)c2ccc(-c3ccccc3)cc2)c2ccccc2n1 | > 1000 | 3450 | > 1000 | 817 | – | – | – |
| CCN(CC)c1ccc(N(C)c2cc(C)nc3ccccc23)cc1 | 25 | 31 | 12 | 267 | – | – | – |
| Cc1cc(N(C)c2ccc3c(c2)OCO3)c2ccccc2n1 | 54 | 2500 | 127 | 46 | – | – | – |

More lines, main results first:

| IC50 (MCF7 [2]) [nM] | SMILES | IC50 (L02) [nM] | IC50 (MCF-10A) [nM] | IC50 [1] [nM] | Activity (MCF7 [3]) [%] | Activity (Tubulin (Homo sapiens)) | Activity (MCF7 [4]) [%] |
| --- | --- | --- | --- | --- | --- | --- | --- |
| 97 | COc1ccc(N(C)c2cc(C)nc3ccccc23)cc1OC | 2170 | 473 | 29 | – | – | – |
| 103 | Cc1ccc(N(C)c2cc(C)nc3ccccc23)cc1 | 1530 | 184 | 54 | – | – | – |
| 2.4 | Cc1cc(N(C)c2ccc3c(c2)cc(C)n3C)c2ccccc2n1 | 7.3 | 10 | 2.2 | – | – | – |
| 943 | Cc1cc(N(C)c2ccc(N(C)C)cc2)c2ccccc2n1 | 227 | 49 | 33 | – | – | – |
| 4.5 | Cc1cc(N(C)c2cnc3c(ccn3C)c2)c2ccccc2n1 | 10 | 24 | 6.1 | – | – | – |
